Results reported in ChEMBL document CHEMBL3877325, “Novel salicylanilides from 4,5-dihalogenated salicylic acids: Synthesis, antimicrobial activity and cytotoxicity” (Bioorg Med Chem, 2017).
Values after ≈ are worked out from the molar mass of the structure shown.

Legend:
[1] = system: Mycobacterium tuberculosis; experiment: Antimycobacterial activity against Mycobacterium tuberculosis H37Rv My 331/88 after 21 days by micromethod; type: functional; conditions: H37Rv My 331/88, 504 h
Method in brief: (§1)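 MIC micromethod in Šula's semisynthetic medium at 37 °C, read after 14 and 21 days. Compounds added as DMSO solutions at 500 down to 0.5 µM (twofold-type series: 500, 250, 125, 62.5, 32, 16, 8, 4, 2, 1, 0.5 µM). Isoniazid standard given in sterile water.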

Mycobacterium kansasii [2] = experiment: Antimycobacterial activity against Mycobacterium kansasii isolate 6509/96 after 14 days by micromethod; type: functional; conditions: isolate 6509/96, 336 h
Method in brief: (§2)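 MIC in Šula's semisynthetic medium at 37 °C, read after 7, 14 and 21 days. Inoculum is strain dilution 10^-4; 235/80 is a collection strain and 6509/96 a clinical isolate. Compounds are added as DMSO solutions at 500, 250, 125, 62.5, 32, 16, 8, 4, 2, 1 and 0.5 µM. INH (in sterile water) and PAS are the reference drugs.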

Mycobacterium kansasii [3] = experiment: Antimycobacterial activity against Mycobacterium kansasii isolate 6509/96 after 21 days by micromethod; type: functional; conditions: isolate 6509/96, 504 h; method in brief: as §2
[4] = Selectivity index, ratio of IC50 for human HepG2 cells to MIC for Mycobacterium tuberculosis H37Rv after 21 days; type: toxicity, cell-based; conditions: HepG2 cells versus Mycobacterium tuberculosis H37Rv, read-out: Selectivity Index
Method in brief: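 HepG2 cells (passages 33-37) seeded at 1 × 10^4 per well and treated next day with 0.1–100 µM in triplicate. After 24 h at 37 °C, 5% CO2, MTS reagent added for 2 h and absorbance read at 490 nm. IC50 taken from viability relative to untreated control, then divided by the 21-day H37Rv MIC.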

Mycobacterium kansasii [5] = experiment: Antimycobacterial activity against Mycobacterium kansasii isolate 235/80 after 14 days by micromethod; type: functional; conditions: isolate 235/80, 336 h; method in brief: as §2
Mycobacterium kansasii [6] = experiment: Antimycobacterial activity against Mycobacterium kansasii isolate 6509/96 after 7 days by micromethod; type: functional; conditions: isolate 6509/96, 168 h; method in brief: as §2
[7] = system: Mycobacterium tuberculosis; experiment: Antimycobacterial activity against Mycobacterium tuberculosis H37Rv My 331/88 after 14 days by micromethod; type: functional; conditions: H37Rv My 331/88, 336 h; method in brief: as §1
Mycobacterium kansasii [8] = experiment: Antimycobacterial activity against Mycobacterium kansasii isolate 235/80 after 7 days by micromethod; type: functional; conditions: isolate 235/80, 168 h; method in brief: as §2
Mycobacterium kansasii [9] = experiment: Antimycobacterial activity against Mycobacterium kansasii isolate 235/80 after 21 days by micromethod; type: functional; conditions: isolate 235/80, 504 h; method in brief: as §2
Mycobacterium avium [10] = experiment: Antimycobacterial activity against Mycobacterium avium My 330/80 after 14 days by micromethod; type: functional; conditions: My 330/80, 336 h
Method in brief: (§3)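 M. avium My 330/80 (collection strain) inoculated at 10^-5 dilution into Šula's semisynthetic medium. Compounds added from DMSO solutions at 500, 250, 125, 62.5, 32, 16, 8, 4, 2, 1 and 0.5 µM. MIC determined by micromethod at 37 °C, read after 14 and 21 days.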

Mycobacterium avium [11] = experiment: Antimycobacterial activity against Mycobacterium avium My 330/80 after 21 days by micromethod; type: functional; conditions: My 330/80, 504 h; method in brief: as §3
[12] = Cytotoxicity against human HepG2 cells assessed as reduction in cell viability after 24 hrs by MTS assay; type: toxicity, cell-based
Method in brief: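 HepG2 cells (passages 33-37) are grown in MEM with 10% FBS, L-glutamine and non-essential amino acids. They are seeded at 1 × 10^4 cells/well and treated next day with 0.1-100 µM in triplicate for 24 h at 37 °C, 5% CO2. MTS reagent is added for 2 h and A490 read.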

Compound	MIC [1]	MIC (Mycobacterium kansasii [2])	MIC (Mycobacterium kansasii [3])	selectivity ratio at 504 h [4]	MIC (Mycobacterium kansasii [5])	MIC (Mycobacterium kansasii [6])	MIC [7]	MIC (Mycobacterium kansasii [8])	MIC (Mycobacterium kansasii [9])	MIC (Mycobacterium avium [10])	MIC (Mycobacterium avium [11])	IC50 at 24 h [12]
O=C(Nc1ccc(Br)cc1)c1cc(Cl)ccc1O	16 µM (≈ 5.23 µg/mL)	8 µM (≈ 2.61 µg/mL)	8 µM (≈ 2.61 µg/mL)	0.2	4 µM (≈ 1.31 µg/mL)	4 µM (≈ 1.31 µg/mL)	8 µM (≈ 2.61 µg/mL)	4 µM (≈ 1.31 µg/mL)	4 µM (≈ 1.31 µg/mL)	8 µM (≈ 2.61 µg/mL)	8 µM (≈ 2.61 µg/mL)	3.14 µM
O=C(Nc1cc(C(F)(F)F)cc(C(F)(F)F)c1)c1cc(Br)ccc1O	2 µM (≈ 0.856 µg/mL)	8 µM (≈ 3.43 µg/mL)	8 µM (≈ 3.43 µg/mL)	3.4	8 µM (≈ 3.43 µg/mL)	4 µM (≈ 1.71 µg/mL)	2 µM (≈ 0.856 µg/mL)	4 µM (≈ 1.71 µg/mL)	8 µM (≈ 3.43 µg/mL)	16 µM (≈ 6.85 µg/mL)	16 µM (≈ 6.85 µg/mL)	7.8 µM
O=C(Nc1ccc(C(F)(F)F)cc1)c1cc(Br)ccc1O	1 µM (≈ 0.36 µg/mL)	4 µM (≈ 1.44 µg/mL)	4 µM (≈ 1.44 µg/mL)	1.81	2 µM (≈ 0.72 µg/mL)	2 µM (≈ 0.72 µg/mL)	1 µM (≈ 0.36 µg/mL)	2 µM (≈ 0.72 µg/mL)	4 µM (≈ 1.44 µg/mL)	1 µM (≈ 0.36 µg/mL)	1 µM (≈ 0.36 µg/mL)	1.81 µM
O=C(Nc1ccc(Cl)c(Cl)c1)c1cc(Br)ccc1O	4 µM (≈ 1.44 µg/mL)	2 µM (≈ 0.722 µg/mL)	4 µM (≈ 1.44 µg/mL)	7.87	8 µM (≈ 2.89 µg/mL)	2 µM (≈ 0.722 µg/mL)	4 µM (≈ 1.44 µg/mL)	8 µM (≈ 2.89 µg/mL)	8 µM (≈ 2.89 µg/mL)	8 µM (≈ 2.89 µg/mL)	8 µM (≈ 2.89 µg/mL)	31.5 µM
O=C(Nc1ccc(C(F)(F)F)cc1)c1ccc(Br)cc1O	2 µM (≈ 0.72 µg/mL)	4 µM (≈ 1.44 µg/mL)	4 µM (≈ 1.44 µg/mL)	7.52	2 µM (≈ 0.72 µg/mL)	2 µM (≈ 0.72 µg/mL)	1 µM (≈ 0.36 µg/mL)	2 µM (≈ 0.72 µg/mL)	4 µM (≈ 1.44 µg/mL)	8 µM (≈ 2.88 µg/mL)	8 µM (≈ 2.88 µg/mL)	15 µM
O=C(Nc1cc(C(F)(F)F)cc(C(F)(F)F)c1)c1ccc(Br)cc1O	4 µM (≈ 1.71 µg/mL)	16 µM (≈ 6.85 µg/mL)	16 µM (≈ 6.85 µg/mL)	2.02	8 µM (≈ 3.43 µg/mL)	8 µM (≈ 3.43 µg/mL)	2 µM (≈ 0.856 µg/mL)	8 µM (≈ 3.43 µg/mL)	16 µM (≈ 6.85 µg/mL)	32 µM (≈ 13.7 µg/mL)	32 µM (≈ 13.7 µg/mL)	8.08 µM
O=C(Nc1ccc(Br)cc1)c1cc(Cl)c(Br)cc1O	2 µM (≈ 0.811 µg/mL)	8 µM (≈ 3.24 µg/mL)	8 µM (≈ 3.24 µg/mL)	4.89	8 µM (≈ 3.24 µg/mL)	4 µM (≈ 1.62 µg/mL)	2 µM (≈ 0.811 µg/mL)	4 µM (≈ 1.62 µg/mL)	8 µM (≈ 3.24 µg/mL)	32 µM (≈ 13 µg/mL)	32 µM (≈ 13 µg/mL)	9.78 µM
O=C(Nc1cc(C(F)(F)F)cc(C(F)(F)F)c1)c1cc(Cl)c(Br)cc1O	2 µM (≈ 0.925 µg/mL)	8 µM (≈ 3.7 µg/mL)	8 µM (≈ 3.7 µg/mL)	2.4	8 µM (≈ 3.7 µg/mL)	8 µM (≈ 3.7 µg/mL)	2 µM (≈ 0.925 µg/mL)	8 µM (≈ 3.7 µg/mL)	8 µM (≈ 3.7 µg/mL)	32 µM (≈ 14.8 µg/mL)	32 µM (≈ 14.8 µg/mL)	4.8 µM
O=C(Nc1ccc(Cl)c(Cl)c1)c1ccc(Br)cc1O	2 µM (≈ 0.722 µg/mL)	4 µM (≈ 1.44 µg/mL)	8 µM (≈ 2.89 µg/mL)	8.84	4 µM (≈ 1.44 µg/mL)	4 µM (≈ 1.44 µg/mL)	1 µM (≈ 0.361 µg/mL)	4 µM (≈ 1.44 µg/mL)	4 µM (≈ 1.44 µg/mL)	16 µM (≈ 5.78 µg/mL)	16 µM (≈ 5.78 µg/mL)	17.7 µM
O=C(Nc1ccc(C(F)(F)F)cc1)c1cc(Br)c(Br)cc1O	2 µM (≈ 0.878 µg/mL)	4 µM (≈ 1.76 µg/mL)	4 µM (≈ 1.76 µg/mL)	3.13	4 µM (≈ 1.76 µg/mL)	4 µM (≈ 1.76 µg/mL)	2 µM (≈ 0.878 µg/mL)	4 µM (≈ 1.76 µg/mL)	4 µM (≈ 1.76 µg/mL)	32 µM (≈ 14 µg/mL)	62.5 µM (≈ 27.4 µg/mL)	6.25 µM
O=C(Nc1ccc(Cl)c(Cl)c1)c1cc(Cl)c(Br)cc1O	4 µM (≈ 1.58 µg/mL)	8 µM (≈ 3.16 µg/mL)	8 µM (≈ 3.16 µg/mL)	2.76	8 µM (≈ 3.16 µg/mL)	8 µM (≈ 3.16 µg/mL)	2 µM (≈ 0.791 µg/mL)	8 µM (≈ 3.16 µg/mL)	8 µM (≈ 3.16 µg/mL)	125 µM (≈ 49.4 µg/mL)	125 µM (≈ 49.4 µg/mL)	11.1 µM
O=C(Nc1ccc(Br)cc1)c1cc(Br)c(Br)cc1O	4 µM (≈ 1.8 µg/mL)	8 µM (≈ 3.6 µg/mL)	8 µM (≈ 3.6 µg/mL)	4.47	8 µM (≈ 3.6 µg/mL)	8 µM (≈ 3.6 µg/mL)	4 µM (≈ 1.8 µg/mL)	4 µM (≈ 1.8 µg/mL)	8 µM (≈ 3.6 µg/mL)	32 µM (≈ 14.4 µg/mL)	32 µM (≈ 14.4 µg/mL)	17.9 µM
O=C(Nc1ccc(C(F)(F)F)cc1)c1cc(Cl)c(Br)cc1O	2 µM (≈ 0.789 µg/mL)	4 µM (≈ 1.58 µg/mL)	4 µM (≈ 1.58 µg/mL)	3.26	4 µM (≈ 1.58 µg/mL)	4 µM (≈ 1.58 µg/mL)	1 µM (≈ 0.395 µg/mL)	4 µM (≈ 1.58 µg/mL)	4 µM (≈ 1.58 µg/mL)	32 µM (≈ 12.6 µg/mL)	32 µM (≈ 12.6 µg/mL)	6.52 µM
O=C(Nc1ccc(Cl)c(Cl)c1)c1cc(Br)c(Br)cc1O	4 µM (≈ 1.76 µg/mL)	8 µM (≈ 3.52 µg/mL)	8 µM (≈ 3.52 µg/mL)	1.99	8 µM (≈ 3.52 µg/mL)	8 µM (≈ 3.52 µg/mL)	2 µM (≈ 0.88 µg/mL)	8 µM (≈ 3.52 µg/mL)	8 µM (≈ 3.52 µg/mL)	62.5 µM (≈ 27.5 µg/mL)	62.5 µM (≈ 27.5 µg/mL)	7.96 µM
O=C(Nc1cc(C(F)(F)F)cc(C(F)(F)F)c1)c1cc(Br)c(Br)cc1O	2 µM (≈ 1.01 µg/mL)	8 µM (≈ 4.06 µg/mL)	8 µM (≈ 4.06 µg/mL)	1.5	8 µM (≈ 4.06 µg/mL)	8 µM (≈ 4.06 µg/mL)	2 µM (≈ 1.01 µg/mL)	4 µM (≈ 2.03 µg/mL)	8 µM (≈ 4.06 µg/mL)	16 µM (≈ 8.11 µg/mL)	32 µM (≈ 16.2 µg/mL)	3 µM
